No end group written: not given here.
Legend:
[1] = molecular target: T1, human NK1 receptor (Homo sapiens, UniProt P25103); experiment: NK1R antagonist block of SP‐induced Ca2+ mobilization in HEK‐NK1R cells; format: cell-based; conditions: antagonist 100 nM, 2 min pre‐incubation; n = 5
Procedure, shortened: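 HEK-293 cells stably expressing human NK1R, grown in IMDM/10% FBS with hygromycin. Loaded with 4 μM Fura-2 AM (60–90 min, 37°C), 100 000 cells/well. After a 30-s baseline, antagonist or DMSO vehicle is added for 2 min, then the stimulus. Ratiometric Ca2+ (340/380 nm) is read over 4 min at 37°C. Paired t-test.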

[2] = test system: LAD2 human mast cells; conditions: cited from earlier work
[3] = test system: LAD2 human mast cells; conditions: cited from earlier work; remark: listed apart in the source
[4] = molecular target: T1, human NK1 receptor; experiment: Ca2+ mobilization in HEK‐NK1R cells; format: cell-based; conditions: even at high concentrations
[5] = test system: LAD2 human mast cells; experiment: LAD2 cell degranulation; format: cell-based; conditions: β‐hexosaminidase release
Procedure, shortened: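 IgE-sensitized LAD2 cells (wild-type or MRGPRX2-knockdown) in HANKS buffer pH 7.4, 35 000 cells/well, exposed to a concentration range for 30 min at 37°C. Supernatant is incubated with 4 mM p-NAG (pH 4.5) for 90 min at 37°C, quenched with glycine pH 10.7, and read at 405 nm. Release is expressed as % of Triton X-100 (0.1%) lysate total, minus spontaneous release.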

[6] = molecular target: T2, MRGPRX2 (Homo sapiens, UniProt Q96LB1); experiment: Antagonism of SP activation of MRGPRX2; format: cell-based; conditions: pilot studies, results not shown
T2 sequence (Q96LB1 1-330): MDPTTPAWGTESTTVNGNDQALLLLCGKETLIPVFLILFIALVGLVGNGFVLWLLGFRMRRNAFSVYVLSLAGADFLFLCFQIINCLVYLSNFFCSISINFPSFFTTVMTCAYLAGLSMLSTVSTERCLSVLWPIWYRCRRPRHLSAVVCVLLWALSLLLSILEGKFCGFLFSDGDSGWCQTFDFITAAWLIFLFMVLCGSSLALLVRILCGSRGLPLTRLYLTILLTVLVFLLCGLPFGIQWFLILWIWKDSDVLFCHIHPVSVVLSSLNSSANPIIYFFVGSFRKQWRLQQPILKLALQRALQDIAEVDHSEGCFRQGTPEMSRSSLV

[7] = test system: LAD2 human mast cells; experiment: CCL2 release by LAD2 mast cells; format: cell-based; conditions: 24 h
[8] = test system: LAD2 human mast cells; experiment: Ca2+ mobilization in LAD2 cells; format: cell-based; conditions: Fura‐2
Procedure, shortened: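 IgE-sensitized LAD2 cells (JW8 conditioned medium, 48 h), wild-type or MRGPRX2-knockdown, washed in HANKS buffer with 1 mM probenecid. Loaded with 2 μM Fura-2 AM for 60–90 min at 37°C, then plated at 60 000 cells/well. Test compound is injected after a 30-s baseline and the 340/380 nm ratio (510 nm emission) is recorded for 6 min at 37°C. Peak ratios are taken across a concentration range.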

T1 sequence (P25103 whole entry): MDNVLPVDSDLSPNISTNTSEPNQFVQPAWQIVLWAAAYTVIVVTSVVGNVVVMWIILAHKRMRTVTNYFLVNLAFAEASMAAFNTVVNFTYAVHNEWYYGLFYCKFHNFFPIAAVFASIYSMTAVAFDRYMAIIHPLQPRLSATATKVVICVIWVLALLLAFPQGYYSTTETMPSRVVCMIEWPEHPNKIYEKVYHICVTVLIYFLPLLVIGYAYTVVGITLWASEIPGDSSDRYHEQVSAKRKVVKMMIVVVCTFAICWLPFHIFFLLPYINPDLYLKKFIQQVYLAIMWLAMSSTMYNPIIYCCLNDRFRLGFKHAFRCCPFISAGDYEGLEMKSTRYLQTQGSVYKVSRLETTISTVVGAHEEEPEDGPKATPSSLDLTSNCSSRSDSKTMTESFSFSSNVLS

COc1ccc(-n2nnnc2C(F)(F)F)cc1CN[C@H]1CCCN[C@H]1c1ccccc1 [GR205171, vofopitant]
effect of antagonist pretreatment on SP responses in HEK‐NK1R cells [1]: effectively blocked SP responses

C=CC[N+]1([C@H]2C[C@H]3[C@@H]4CC[C@H]5C[C@H](O)[C@@H](N6CCOCC6)C[C@]5(C)[C@H]4CC[C@]3(C)[C@H]2OC(C)=O)CCCC1 [rocuronium]
Ca^2+ mobilization in LAD2 cells, in words [2]: shows a mobilization of Ca^2+ | degranulation in LAD2 cells, in words [3]: without triggering concomitant degranulation

SP(1–7)‐COOH: C‐terminally truncated in vivo metabolite of SP, residues 1–7, free acid (RPKPQQF-OH; UniProt P20366 58-64, looked up, fragment)
activation of NK1R (Ca^2+ mobilization), in words [4]: failed to induce significant activation | LAD2 degranulation, in words [5]: failed to produce cellular activation | antagonism of SP activation of MRGPRX2 [6]: not been able to demonstrate any antagonism | CCL2 cytokine release from LAD2 cells, in words [7]: minimal and comparable to spontaneous release | LAD2 Ca^2+ mobilization, in words [8]: failed to produce cellular activation
